According to article PMC7597899 (Chemical Science, 2020):

Assay: Acidity
Type: physicochemical
Settings: aqueous 0.15 M KCl, with or without methanol cosolvent
How it was run: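 Potentiometric titrations in 0.15 M KCl, titrated with 0.5 M HCl and KOH over pH 2.0–12.0. Samples were ≤0.5 mg and run in triplicate. Standard deviation came from fitting all three replicates. For water-insoluble compounds, methanol was added and the apparent psKa was extrapolated to aqueous pKa by the Yasuda–Shedlovsky procedure.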

Row | Compound | pKa
1 | CONC(=O)c1n[nH]c2ccccc12 [Compound 1a, O-methyl indazole-3-hydroxamic acid] | 8.43
2 | CONC(=O)c1nsc2ccccc12 [Compound 3a, O-Methyl 1,2-benzisothiazole-3-hydroxamic acid] | 7.44
3 | CONC(=O)c1nc2ccccc2s1 [Compound 4a, O-methyl benzothiazole-2-hydroxamic acid] | 6.34
4 | CONC(=O)c1nc2ccccc2[nH]1 [Compound 2a, O-methyl benzimidazole-2-hydroxamic acid] | 7.21
